From PubChem
UCH37 inh = human UCH37 deubiquitinating enzyme inhibition; Q9Y5K5; purified proteasome/UCH37, Ub-AMC cleavage fluorescence; inhibition, % (test concentration not listed); actives 0.33% (n = 330,000); AID 588478;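 active means mean inhibition over replicate wells above about 20%, limit read from the data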;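 further: 0% = compound-free wells with enzyme and 100% = wells lacking proteasome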
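assay system = human UCH37 enzyme supplied as purified proteasome complex | amount = proteasome at 0.15 nM in the dispensed enzyme solution | schedule = 30 min compound-proteasome preincubation then 25 min substrate reaction, room temperature | measured by = fluorescence, ex 355 nm, em 460 nm | benchmarks = no-proteasome wells (full inhibition) and compound-free wells (no inhibition)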
CTSL1 counter = blocks F. hepatica cathepsin L1 in PFM18AAP counter-screen; recombinant F. hepatica cathepsin L1, Z-Leu-Arg-MCA fluorescence; inhibition, % at 5.96 µM; actives 0.49% (n = 300,000);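 active means inhibition above the mean of all tested compounds plus 3 SD, set per screening campaign, cut at about 17% in these data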;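 further: 0% = plate median of test compound wells and 100% = 1 µM Z-Phe-Ala-diazomethylketone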
PP1 counter = blocks human PP1-alpha phosphatase, a PP5 counter-screen; P62136; purified PP1alpha, OMFP fluorescence; inhibition, % at 6.7 µM; actives 0.9% (n = 320,000); AID 2235;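 active means inhibition above the mean inhibition of all tested compounds plus 3 SD, computed separately for each screening campaign, cut at about 15% in these data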
PP5 primary = PP5 (human) phosphatase inhibition | P53041 | purified PP5c, OMFP substrate fluorescence | inhibition, % at 6.7 µM | actives 0.18% (n = 320,000) | AID 1987;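 active means inhibition above the campaign's mean inhibition across all tested compounds plus 3 SD, cut at about 9.5% in these data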;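 further: 0% = DMSO only and 100% = 100 µM cantharidin control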
Target sequence (P53041 whole entry, looked up): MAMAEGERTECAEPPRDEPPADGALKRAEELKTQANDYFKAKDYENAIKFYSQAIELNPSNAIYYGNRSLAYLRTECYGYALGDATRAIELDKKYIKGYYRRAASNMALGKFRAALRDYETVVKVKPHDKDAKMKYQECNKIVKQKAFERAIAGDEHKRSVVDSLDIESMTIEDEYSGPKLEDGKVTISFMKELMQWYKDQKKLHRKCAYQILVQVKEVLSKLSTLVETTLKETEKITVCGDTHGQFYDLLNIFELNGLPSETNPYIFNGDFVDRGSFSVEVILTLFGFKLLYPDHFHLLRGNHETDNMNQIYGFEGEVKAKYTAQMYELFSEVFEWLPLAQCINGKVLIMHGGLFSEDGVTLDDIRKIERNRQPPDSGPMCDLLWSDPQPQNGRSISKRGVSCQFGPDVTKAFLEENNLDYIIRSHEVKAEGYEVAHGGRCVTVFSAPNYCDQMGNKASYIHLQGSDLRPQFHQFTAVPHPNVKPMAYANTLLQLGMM
UBC13 polyUb = blocks human UBC13 polyubiquitin chain formation. TR-FRET. inhibition, % at 20 µM. actives 0.47% (n = 330,000). AID 485273; in the data active means inhibition above about 45%, passing the limit was not always enough
PREPL inhibitor = inhibitors of human prolyl oligopeptidase-like enzyme PREPL | recombinant PREPL, fluorescence polarization activity-based probe | inhibition, % at 5.96 µM | actives 0.68% (n = 320,000) | AID 2751; in the data active means inhibition above about 43%;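 further: 0% = enzyme with DMSO and 100% = wells lacking enzyme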
PP1 inh confirm = confirmation of human PP1 phosphatase inhibitors. actives 52% (n = 1,900). AID 2358. shares compounds with PP1 counter. purified PP1alpha, OMFP substrate fluorescence. inhibition, % at 6.7 µM;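 active means mean PP1 inhibition above a set limit taken from the earlier primary screen, cut at about 15% in these data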
PP5 counter = counter-screen for PP1 inhibitors: human PP5 phosphatase inhibition | shares compounds with PP1 counter | purified PP5c, OMFP fluorescence | inhibition, % at 6.7 µM | actives 4% (n = 1,900) | AID 2360;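 active means mean PP5 inhibition over triplicate wells above about 9.5% taken from the earlier PP1 screen, limit read from the data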
The depositor's hits bear a star. Hits are enriched below; roughly 2.3% of the tested compounds scored in any of these assays.

Screening C#Cc1ccc([C@H]2C=C(C(=O)N3CCOCC3)O[C@@H](OCc3ccc(CO)cc3)C2)cc1 returned UCH37 inh 0, CTSL1 counter 3, PP1 counter -4, PP5 primary 4, UBC13 polyUb -10 and PREPL inhibitor 29.
Screening O=C(CCC(=O)Nc1ccc(Br)cc1)NN=Cc1ccc(F)cc1 returned UCH37 inh 2.
`C/C(=N\NC(=O)COc1ccc(C)cc1Br)c1cc([N+](=O)[O-])cs1` gave CTSL1 counter 0, PP1 counter 22*, PP5 primary 2, UBC13 polyUb -8, PREPL inhibitor 7, PP1 inh confirm 23* and PP5 counter 2.
O=C(O)CCC(=NNC(=O)c1ccncc1)c1ccccc1 was read as UCH37 inh 1.
For CN(C)/C=C/c1onc(-c2c(Cl)cccc2Cl)c1C#N the results were UCH37 inh 6, CTSL1 counter 5, PP1 counter 35*, PP5 primary 2, UBC13 polyUb -4, PREPL inhibitor -6, PP1 inh confirm 1 and PP5 counter 1.
Screening O=C(NCC1CCCO1)c1nc(Cn2ccc([N+](=O)[O-])n2)no1 (stereo not drawn) returned UCH37 inh -1, CTSL1 counter 2, PP1 counter 21*, PP5 primary 5, UBC13 polyUb 10, PREPL inhibitor 16, PP1 inh confirm -5 and PP5 counter -5.
`O=C1N=C(N2CCC(Cc3ccccc3)CC2)S/C1=C/c1cn[nH]c1-c1ccccc1` gave UCH37 inh -9, CTSL1 counter 9, PP1 counter 21*, PP5 primary 3, UBC13 polyUb -6, PREPL inhibitor -34, PP1 inh confirm 9 and PP5 counter -5.
Screening COc1cnc(-c2ccccn2)nc1Oc1ccc(F)cc1F returned UCH37 inh 0, CTSL1 counter -1, PP1 counter 21*, PP5 primary 4, UBC13 polyUb -5, PREPL inhibitor 22, PP1 inh confirm 23* and PP5 counter -2.
Screening CCCCOc1ccc(-c2nc(C=Nc3nccs3)c(O)o2)cc1 returned UCH37 inh 6.
O=C(Nc1ccc(N2CCCC2)cc1)c1cc2ccccc2o1 was read as UCH37 inh 4, CTSL1 counter 3, PP1 counter 33*, PP5 primary 0, UBC13 polyUb -8, PREPL inhibitor 11, PP1 inh confirm -5 and PP5 counter 1.
COC(=O)c1ccc2c(c1)C(C)(C)C(/C=C/c1ccccc1O)=[N+]2C was read as UCH37 inh inactive, CTSL1 counter -1, PP1 counter 19*, PP5 primary 5, UBC13 polyUb -105, PREPL inhibitor -304, PP1 inh confirm 13 and PP5 counter -4.
For O=[N+]([O-])c1ccc(C=NNc2nc(N3CCCC3)nc(N3CCCC3)n2)o1 the results were UCH37 inh 6.
For CCC(=O)Nc1cccc(-c2cnc3ccccc3n2)c1 the results were UCH37 inh 8, CTSL1 counter -1, PP1 counter -2, PP5 primary 2, UBC13 polyUb -11 and PREPL inhibitor -38.
For Cc1ccc(C(=O)c2oc3nc(C)cc(C)c3c2N)cc1 the results were UCH37 inh -42, CTSL1 counter 0, PP1 counter 21*, PP5 primary 3, UBC13 polyUb 4, PREPL inhibitor 1, PP1 inh confirm -4 and PP5 counter -7.
For O=C1NN(c2ccc(Cl)c(Cl)c2)C(=O)/C1=C/c1cccc(OC(=O)c2cccs2)c1 the results were CTSL1 counter 0, PP1 counter 27*, PP5 primary 2, UBC13 polyUb -13, PREPL inhibitor 42, PP1 inh confirm 23* and PP5 counter 0.
Cc1cc(C(C)(C)C)ccc1OCC(=O)NN=Cc1c(C)n(C)n(-c2ccccc2)c1=O was read as UCH37 inh 3.
CCCCN1C(=O)Cc2c1nc(N)c1c(N)nc(N(CCC)CCC)c(C#N)c21 was read as UCH37 inh -54, CTSL1 counter 7, PP1 counter 16*, PP5 primary 15*, PREPL inhibitor 17, PP1 inh confirm 8 and PP5 counter 0.
For Cc1occc1C(=O)NN=CC1=C(N2CCOCC2)/C(=C\c2ccc(Cl)cc2Cl)CC1 the results were UCH37 inh -49.
Screening N#Cc1c(N=CN2CCCC2)oc(-c2ccccc2)c1-c1ccccc1 returned UCH37 inh 3.
`CC(CC(=O)Nc1ccc2ccccc2c1)=NNC(=O)c1cnccn1` gave UCH37 inh 6.
For CN(c1ccc([N+](=O)[O-])cc1C=NNC(=O)COc1ccccc1)C1CCCCC1 the results were UCH37 inh -8.
Screening Cc1c(CCO)sc[n+]1CC(=O)OCCC12CC3CC(CC(C3)C1)C2 returned UCH37 inh 2, CTSL1 counter 4, PP1 counter -3, PP5 primary 2, UBC13 polyUb 2 and PREPL inhibitor -2.
Screening N#Cc1c(NCCN)nc(-c2ccco2)c2c1CCCC2 returned UCH37 inh -170, CTSL1 counter 11, PP1 counter 3, PP5 primary -1, UBC13 polyUb 10 and PREPL inhibitor 23.
For CCN1CCN(Cc2ccc(NC(=O)c3cc(NC(=O)C4=NN(c5ccccc5)C(=O)C4)cc(OC)c3)cc2C(F)(F)F)CC1 the results were UCH37 inh 0, CTSL1 counter 6, PP1 counter 18*, PP5 primary 5, UBC13 polyUb 0, PREPL inhibitor -7, PP1 inh confirm -6 and PP5 counter -2.
Screening COc1cccc(C=NN=C(N)c2nonc2N)c1O returned UCH37 inh 4.
Nc1c(-c2n[nH]c(=S)n2-c2ccc(Cl)cc2Cl)cnn1-c1ccccc1 was read as UCH37 inh 3, CTSL1 counter 0, PP1 counter -4, PP5 primary -1, UBC13 polyUb 5 and PREPL inhibitor -5.
Screening Cc1cc(C(=O)COC(=O)CC2Sc3ccccc3NC2=O)c(C)n1-c1ccccc1 (stereo not drawn) returned UCH37 inh 0, CTSL1 counter -91, PP1 counter 23*, PP5 primary 3, UBC13 polyUb 0, PREPL inhibitor -28, PP1 inh confirm 9 and PP5 counter -2.
C=CCNC(=S)N1CCN(c2cc3c(cc2F)c(=O)c(C(=O)O)cn3CC)CC1 was read as UCH37 inh -18, CTSL1 counter 1, PP1 counter 20*, PP5 primary 1, UBC13 polyUb 12, PREPL inhibitor -16, PP1 inh confirm 9 and PP5 counter -4.
CC(=NNC(=O)c1ccc(N2CCCC2=O)cc1)c1ccc(O)cc1O was read as UCH37 inh -32.
